Most compounds without a hit are left out; they make up all but 1.7% or so of the library.
JMJD2C inh = human JMJD2C demethylase inhibition. actives 0.069% (n = 330,000). AID 2099. inhibition, % at 2.35 µM. GST-JMJD2C(1-420) H3K9me3 demethylation, DELFIA europium. Q9H3R0;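 active = more than half of a compound's replicate wells show inhibition beyond 50%, single wells judged on their own value; inconclusive = some, but no more than half, of replicates pass 50% inhibition; inactive = no replicate passes 50% inhibition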;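 note: signal counts dimethyl H3K9 product captured on neutravidin plate; 0% = median of DMSO wells and 100% = 0.3 times that DMSO median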
PP1 inh = PP1-alpha (human) inhibition in PP5 counter-screen. P62136. purified PP1alpha, OMFP fluorescence. inhibition, % at 6.7 µM. actives 0.9% (n = 320,000). AID 2235;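 active = inhibition above the mean inhibition of all tested compounds plus 3 SD, computed separately for each screening campaign, cut at about 15% in these data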
Target sequence (P62136 whole entry, looked up): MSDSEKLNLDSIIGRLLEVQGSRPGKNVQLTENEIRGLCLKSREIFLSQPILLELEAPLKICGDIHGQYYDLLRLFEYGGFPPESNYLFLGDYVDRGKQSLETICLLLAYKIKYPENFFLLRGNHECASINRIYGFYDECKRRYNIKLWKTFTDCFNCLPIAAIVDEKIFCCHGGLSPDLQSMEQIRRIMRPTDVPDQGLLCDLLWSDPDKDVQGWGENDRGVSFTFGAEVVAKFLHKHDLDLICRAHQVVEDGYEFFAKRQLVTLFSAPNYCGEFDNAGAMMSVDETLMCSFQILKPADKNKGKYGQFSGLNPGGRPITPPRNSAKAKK
PP5 inh = inhibitors of human protein phosphatase 5 (PP5); purified PP5c, OMFP substrate fluorescence; inhibition, % at 6.7 µM; actives 0.18% (n = 320,000);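 active = inhibition above the campaign's mean inhibition across all tested compounds plus 3 SD, cut at about 9.5% in these data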;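 note: 0% = DMSO only and 100% = 100 µM cantharidin control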
HTR2A ag = activates the mouse 5-HT2A serotonin receptor. CHO-K1 mHTR2A beta-arrestin complementation, luminescence; percent of 30 µM serotonin response. activation, % at 7.6 µM. actives 0.66% (n = 360,000);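 active = activation above a run cutoff, the mean activation of all tested compounds plus 3 SD, cut at about 14% in these data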;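 note: 0% = plate median of compound wells and 100% = 30 µM serotonin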
T cell modulator = T cell immune modulation candidate; 2C CD8+ T cell-vesicle binding, flow cytometry; hits give low values; response (vesicle binding), % at 7 µM; actives 0.068% (n = 330,000); AID 2052;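 active = response, share of CD8 T cells binding vesicles, and their 90th percentile fluorescence all below set limits, cut at about 80% in these data, passing the limit was not always enough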;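 note: values below 100% mean blocked vesicle binding to the CD8+ T cells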
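Incubation: binding step 1.5 h, 37 °C, antibody labelling 20 min, ice; system: murine 2C transgenic CD8+ T lymphocytes; technique: cytometric PE anti-B7-1 and Alexa647 anti-CD8 signals after 1% paraformaldehyde fixation; also added: QL9-charged Drosophila Ld/ICAM-1/B7-1 vesicles; control set: naked versus QL9-loaded vesicles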
OPRM1 ag = OPRM1 agonism in mouse HTR2A counterscreen; shares compounds with HTR2A ag; U2OS OPRM1 beta-arrestin PathHunter, luminescence; DMSO 0%, DAMGO 9.3 µM 100%; activation, % at 9.3 µM; actives 5.3% (n = 2,300); AID 624380;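 active = mean activation above the mean of DMSO-only wells plus 3 SD, cut at about 0.5% in these data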
HTR2A ag conf = confirmation of mouse HTR2A serotonin receptor agonists | shares compounds with HTR2A ag | CHO-K1 PathHunter beta-arrestin recruitment, luminescence; DMSO 0%, 30 µM serotonin 100% | activation, % at 7.6 µM | actives 19% (n = 2,300);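 active = mean activation across triplicates above the hit threshold derived in the original primary screen, cut at about 15% in these data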
The depositor's hits bear a star; i = inactive; ? = inconclusive; · = no result given.

SMILES	JMJD2C inh	PP1 inh	PP5 inh	HTR2A ag	T cell modulator	OPRM1 ag	HTR2A ag conf
COCCNc1nc(-c2cc(-c3ccc(Cl)cc3)on2)cc(C(C)C)n1	1.8	-3.0	4.7	16.1*	482.3	-0.7	-2.7
Oc1cccc(Nc2ccccc2)c1	11.1	-2.6	0.8	0.9	592.8	·	·
CC1CCCN(C(=O)C(=O)c2cn(CC(=O)N3CCCCCC3)c3ccccc23)C1 (configuration not stated)	-1.8	-6.3	-1.3	0.7	213.3	·	·
CCCCc1cc(=O)oc2cc(OCC(=O)NCc3ccccn3)c(Cl)cc12	4.7	1.7	0.2	4.1	257.2	·	·
COc1ccccc1C(=O)NC(=O)COC(=O)c1ccc([N+](=O)[O-])cc1	-18.2	-2.3	0.5	17.7*	649.1	-0.2	4.7
COc1ccc(C(=O)O/N=C(\N)c2ccccn2)cc1	3.2	0.6	1.1	-0.7	416.0	·	·
O=C(COC(=O)/C=C/c1ccc(C(F)(F)F)cc1)NCC1CCCCC1	-3.4	-5.0	-0.7	25.2*	312.2	-0.6	-4.7
Cc1ccccc1C(=O)Nc1nc(-c2cccnc2)cs1	-9.8	0.6	-0.7	-0.2	454.0	·	·
COc1ccc(Br)cc1CN1CCN(C(=O)c2ccco2)CC1	12.5	0.9	1.0	-1.6	164.2	·	·
Oc1cccc(NC(=S)Nc2ccccc2)c1	-6.2	1.8	-1.4	17.5*	5.4	-0.8	-3.3
COc1ccc(NC(=O)CSc2nnc(CC(=O)Nc3ccc(F)cc3)n2C)cc1	-11.7	-2.1	0.1	9.1	194.8	·	·
COc1ccc(-c2cnc3c(NC(C)=O)cc(-c4ccc(C(=O)N5CCOCC5)cc4)cn23)cc1OC	·	·	·	14.9*	·	-0.5	3.1
Cc1cc(C)c(NC(=O)COc2cccnc2[N+](=O)[O-])c(C)c1	0.9	-2.5	-1.4	2.2	152.3	·	·
CCCCc1nnc(NC(=O)CSc2nc(=O)cc(N)n2-c2ccccc2)s1	-2.3	-1.6	-1.8	16.3*	210.8	-0.6	-2.3
O=P(Nc1ccccc1)(Nc1ccccc1)c1ccccc1	·	·	·	14.9*	·	-0.7	-2.8
O=C(CSc1nc2ccc(Nc3nc(N4CCOCC4)nc(N4CCOCC4)n3)cc2s1)N1CCOCC1	0.0	-4.5	1.1	14.5*	309.4	-0.5	-3.1
Cc1ccc2[nH]c(=O)c(CN(CCO)C(=O)N(C)C)cc2c1	9.5	-4.6	-1.9	21.7*	487.8	-0.6	-4.6
Cc1cc(C)n2nc(CNS(=O)(=O)c3ccc(C(C)(C)C)cc3)nc2n1	·	·	·	22.1*	·	0.3	1.6
CC(COc1ccccc1)N1CCC(CO)(Cc2ccccc2)CC1 (configuration not stated)	-8.4	-1.8	2.8	29.1*	106.2	0.0	72.5*
O=C(O)c1ccccc1C(=O)OCC1CCC(=NO)CC1 (configuration not stated)	·	·	·	-2.7	·	·	·
CC1(C)CC(=O)C(C(=O)c2ccccc2)C(=O)C1	4.4	4.7	0.3	18.7*	175.0	-0.3	-1.2
COC(=O)CN1C(=O)COc2ccc(S(=O)(=O)N3CCCCCC3)cc21	-5.3	-2.1	5.0	0.0	156.9	·	·
CCOC(=O)C(=CNc1ccc2c(c1)CCN2C(C)=O)C(=O)OCC	-7.1	-8.6	-2.5	19.2*	352.6	-0.4	8.3
O=C(O)C(O)C(O)C(O)C(O)C(=O)O (configuration not stated) (tested in a mixture with another compound)	15.4	-1.6	-1.6	20.1*	557.9	-0.6	3.6
CCc1nc2ccc(C(=O)N3CCCC(C(N)=O)C3)cn2c1N(C=O)CC (configuration not stated)	·	·	·	-0.6	·	·	·
SMILES	JMJD2C inh	PP1 inh	PP5 inh	HTR2A ag	T cell modulator	OPRM1 ag	HTR2A ag conf
COc1ccccc1/C=C/C(=O)NCC(=O)n1nc(C)cc1C	24.9	-0.8	1.4	18.7*	572.6	-0.6	-0.9
COCCCNC(=S)Nc1ccc(S(=O)(=O)Nc2cc(OC)nc(OC)n2)cc1	-9.3	-3.4	-1.0	-4.7	i	·	·
CCn1cnc2cc(NCc3ccc(OC)cc3)ccc21	-4.9	-6.8	2.2	-4.8	542.7	·	·
Cc1c(C(=O)OCC(=O)N2CCN(c3ccccc3)CC2)oc2ccccc12	-3.8	·	·	2.8	340.8	·	·
CN(C(=O)Nc1cccc(C(F)(F)F)c1)C1CCCCC1	18.0	-6.8	-0.5	-3.2	287.9	·	·
O=C(Nc1ccccc1C(=O)O)c1cccc(NS(=O)(=O)c2ccc(Br)cc2)c1	6.3	7.6	0.2	5.2	311.4	·	·
Cc1ccc2cc(CCNC(=O)C(C)C)c(=O)[nH]c2c1C	1.5	2.3	3.3	16.2*	490.6	-0.7	-5.5
CCc1noc(C)c1C(=O)Nc1nc(-c2ccc(NC(C)=O)cc2)cs1	-2.7	-1.3	3.6	5.7	249.0	·	·
CCC1CCCCN1Cc1nc2c(c(=O)n(C)c(=O)n2C)n1CCC(C)C (configuration not stated)	2.9	-4.4	1.9	20.5*	435.0	0.0	2.9
COc1ccc(S(=O)(=O)N(C)CC(=O)N2CCCCCC2)cc1	-2.1	-1.2	3.0	36.4*	209.3	-0.6	4.0
COc1ccc(CCNc2ccc(S(N)(=O)=O)cn2)cc1	1.1	-1.4	0.7	16.2*	852.3	-0.5	-5.4
CCCn1c(N)c(Sc2ccc([N+](=O)[O-])cc2)c(=O)n(CCC)c1=O	7.0	-1.2	-0.4	17.1*	195.8	-0.5	2.5
CN1CCc2c(sc(/N=C/c3cc(C(C)(C)C)ccc3O)c2C#N)C1	-14.3	-3.2	-0.1	17.2*	57.1	-0.7	61.9*
CC(=O)Nc1ccc(SCc2csc(C)n2)cc1	-1.1	-5.6	-0.1	4.1	210.3	·	·
Oc1c(/C=N/c2ccccn2)sc2ccccc12	5.6	0.3	-0.1	15.5*	162.5	0.1	-1.5
CCOc1ccccc1C(=O)NCC(=O)NNC(=O)c1cccs1	-2.9	·	·	19.3*	311.3	-0.6	-4.7
CC1Oc2ccccc2C=C1/C=N\NC(=O)c1cccnc1 (configuration not stated)	1.7	5.7	-0.4	-5.2	360.2	·	·
Cc1ccc(Cn2c(=O)n(CCC(=O)NCc3ccc4c(c3)OCO4)c(=O)c3ccccc32)cc1	-2.5	-2.5	0.1	4.5	130.0	·	·
CCC(CC)C(=O)Nc1cc(C(=O)NCCc2ccccc2)ccc1Cl	-12.1	-3.4	-0.5	4.7	256.1	·	·

Bioassay records: PubChem, several laboratories
